From ChEMBL document CHEMBL4387752, “Identification of substituted benzothiazole sulfones as potent and selective inhibitors of endothelial lipase” (Bioorg Med Chem Lett, 2019) come the findings set out here.

Data set [1] deals with T1, Endothelial lipase (Homo sapiens, UniProt Q9Y5X9).
T1 sequence (Q9Y5X9 whole entry): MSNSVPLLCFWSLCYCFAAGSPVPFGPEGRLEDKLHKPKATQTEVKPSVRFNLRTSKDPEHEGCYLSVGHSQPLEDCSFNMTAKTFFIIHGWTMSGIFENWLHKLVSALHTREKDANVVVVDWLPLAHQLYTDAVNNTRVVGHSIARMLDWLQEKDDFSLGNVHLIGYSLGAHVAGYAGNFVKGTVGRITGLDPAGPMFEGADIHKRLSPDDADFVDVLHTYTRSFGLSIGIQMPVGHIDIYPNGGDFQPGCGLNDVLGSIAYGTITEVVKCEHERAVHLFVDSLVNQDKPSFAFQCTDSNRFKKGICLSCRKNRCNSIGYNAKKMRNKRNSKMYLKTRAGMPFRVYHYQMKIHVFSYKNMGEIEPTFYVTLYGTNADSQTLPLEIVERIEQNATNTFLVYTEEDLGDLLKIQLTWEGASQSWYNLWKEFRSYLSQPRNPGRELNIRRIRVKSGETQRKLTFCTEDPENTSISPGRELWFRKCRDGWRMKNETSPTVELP
The experiment in a line: Inhibition of human endothelial lipase derived from human HT1080 cell conditioned media using PED-A1 as substrate incubated for 20 mins and measured every 20 secs for 10 mins by FRET assay. In outline: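 IC50s were calculated from mean inhibition values of duplicate determinations.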

Data set [2] in a line: Cmax in Balb/c mouse at 10 mg/kg, po. It is filed as ADME, organism-based. Further details: dose 10 mg/kg, route oral. The note with it: in vivo. In outline:
(§1)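 Oral PK in fasted male balb/c mice. Dosing vehicle was ethanol/PEG 400/water (10:60:30).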

Data set [3] in a line: Plasma concentration in Balb/c mouse at 10 mg/kg, po measured after 7 hrs. It is filed as ADME, organism-based. In outline: as §1
The nature of data set [4]: Plasma concentration in Balb/c mouse at 10 mg/kg, po measured after 24 hrs. It is filed as ADME, organism-based. In outline:
as §1

The nature of data set [5]: Tmax in Balb/c mouse at 10 mg/kg, po. The note with it: in vivo. Format: ADME, organism-based. In outline: as §1
The nature of data set [6]: Metabolic stability in Balb/c mouse liver microsomes assessed as parent compound remaining at 0.5 uM measured after 10 mins. Format: ADME, Microsome. The note with it: read-out: Stability. In outline: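 Test compound at 0.5 μM was incubated for 10 min with mouse liver microsomes. The read-out is the percentage of parent remaining.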
A short description of data set [7]: Cmax in Balb/c mouse at 20 mg/kg, po. Set-up: dose 20 mg/kg, route oral. It is filed as ADME, organism-based. The note with it: in vivo. In outline:
as §1

Data set [8] in a line: Plasma concentration in Balb/c mouse at 20 mg/kg, po measured after 24 hrs. Format: ADME, organism-based. In outline:
as §1

Data set [9] in a line: Total AUC in Balb/c mouse at 20 mg/kg, po measured after 24 hrs. Format: ADME, organism-based. Set-up: dose 20 mg/kg, time AUCmax, route oral. As to conditions: in vivo. In outline: as §1
Data set [10] is described as follows: Plasma concentration in Balb/c mouse at 30 mg/kg, po measured after 24 hrs. It is filed as ADME, organism-based. A digest of the protocol:
as §1

Data set [11] can be described thus: Total AUC in Balb/c mouse at 30 mg/kg, po measured after 24 hrs. It is filed as ADME, organism-based. Further details: dose 30 mg/kg, route oral, time AUCmax. As to conditions: in vivo. A digest of the protocol: as §1
The nature of data set [12]: Ratio of total AUC in Balb/c mouse at 20 mg/kg, po to total AUC in Balb/c mouse at 10 mg/kg, po measured after 24 hrs. Format: ADME, organism-based. The note with it: in vivo. A digest of the protocol:
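Ratio of AUCtotal between 20 and 10 mg/kg oral doses in fasted male balb/c mice. Vehicle was ethanol/PEG 400/water (10:60:30).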

The nature of data set [13]: Cmin in C57BL/6 mouse at 20 mg/kg, po bid measured after 8 hrs. Format: ADME, organism-based. As to conditions: in vivo, read-out: Cmin. A digest of the protocol: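 Satellite PK cohort of wild-type C57BL/6 mice given 20 mg/kg p.o. b.i.d. over 4 days. Plasma levels were taken at 8, 24 and 102 h.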
In data set [14] the test system is Mus musculus. The experiment in a line: Effect on in LDL-C level in C57BL/6 mouse plasma at 20 mg/kg, po bid measured after 1 to 4 days by FPLC analysis. It is filed as functional, organism-based. In outline:
(§2)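 Wild-type C57BL/6 mice were dosed at 20 mg/kg p.o. b.i.d. for 4 days alongside a vehicle control group. Lipoprotein profiles were obtained by FPLC on day 1 and day 4, using plasma pooled from 8 mice.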

Data set [15] has as its system Mus musculus. The experiment in a line: Increase in HDL-C level in C57BL/6 mouse plasma at 20 mg/kg, po bid measured after 1 to 4 days by FPLC analysis. It is filed as functional, organism-based. A digest of the protocol: as §2
Data set [16] can be described thus: Ratio of Cmin in C57BL/6 mouse at 20 mg/kg, po bid measured after 24 hrs to IC50 for inhibition of mouse endothelial lipase expressed in HEK293F cells using D31-POPC-HDL as substrate incubated for 2 hrs in presence of mouse plasma by LC/MS analysis. It is filed as organism-based. As to conditions: in vivo.

The structures appear in SMILES notation. The source made the active and inactive calls. The rule behind the calls is not given here. Some results are limits rather than exact numbers.

As usually defined, the IC50 is the concentration that gives 50% inhibition. Low readings indicate higher potency, high ones lower potency. The term Cmax denotes the maximum level reached in the sampled fluid or tissue. For orientation: Tmax means the time from dosing to the highest level. What is called AUC is the area under the concentration-time curve, a measure of exposure. In [1], `COCCS(=O)(=O)C(C(=O)NCC(=O)NC1CC1)c1nc2ccc(-c3ccc(F)nc3)cc2s1` (stereo unspecified) showed an IC50 of 4.6 nM. Also, the Cmax in data set [2] was 39000 nM; in data set [7] it was 143000 nM. For the same compound, in data set [3], the concentration at 7 h is 1700 nM. The concentration at 24 h in [4] was 14 nM; in [8] it was 45 nM; in data set [10] it was 25 nM. The Tmax in data set [5] is 1 h. Further, in data set [6], the remaining at 10 min, 0.5 µM turned out to be 81%. The AUC at 24 h in data set [9] was 400 µM·h; in data set [11], 240 µM·h. The Ratio in data set [12] is 3.6; in [16], > 15. Besides, in [13], the concentration at 8 h was found to be 5200 nM. Further, the outcome in data set [14] and in data set [15] was inactive.
